The values below come from ChEMBL document CHEMBL4177760, “Ligand-Phospholipid Conjugation: A Versatile Strategy for Developing Long-Acting Ligands That Bind to Membrane Proteins by Restricting the Subcellular Localization of the Ligand” (J Med Chem, 2018).

The source made the active and inactive calls. The rule behind the calls is not given here.

In assay [1] the target is T1, Muscarinic acetylcholine receptor (Rattus norvegicus) (UniProt P08482+P08483+P08485+P08911+P10980). The assay is described as follows: Displacement of [3H]NMS from muscarinic receptor in Sprague-Dawley rat brain homogenates assessed as remaining protein bound radioligand levels at 300 pM to 1 uM after 60 mins by liquid scintillation counting method relative to control. A digest of the protocol: (§1)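 Rat brain homogenates incubated with test ligand at 25 °C. [3H]N-methyl scopolamine binding to muscarinic receptors measured before and after wash-out with ice-cold buffer and expressed as binding remaining. Based on at least four experiments.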

Assay [2] deals with Muscarinic acetylcholine receptor. The assay is described as follows: Displacement of [3H]NMS from muscarinic receptor in Sprague-Dawley rat brain homogenates after 60 mins by liquid scintillation counting method. A digest of the protocol: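 Competition binding against [3H]N-methyl scopolamine in rat brain homogenates carrying muscarinic receptors; read-out as log IC50; data from at least four experiments.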

Assay [3] deals with T1, Muscarinic acetylcholine receptor (Rattus norvegicus). Briefly: Displacement of [3H]NMS from muscarinic receptor in Sprague-Dawley rat brain homogenates assessed as remaining protein bound radioligand levels at 300 pM to 1 uM preincubated for 60 mins followed by single washout treatment by liquid scintillation counting method relative to control. The method in brief:
as §1
(In general: Loss of bound radioactivity is the signal in a displacement assay; it reports binding, not function.)

For assay [4] the target is unchanged. Briefly: Displacement of [3H]NMS from muscarinic receptor in Sprague-Dawley rat brain homogenates assessed as remaining protein bound radioligand levels at 300 pM to 1 uM preincubated for 60 mins followed by double washout treatment by liquid scintillation counting method relative to control. The method in brief:
as §1

Assay [5] concerns Rattus norvegicus. The assay is described as follows: In vivo displacement of [3H]NMS from muscarinic receptor in rat bladder assessed as increase in [3H]NMS Kdapp at 10 uM administered via intravesical instillation measured after 24 hrs. The assay is classed as functional, organism-based. A digest of the protocol: (§2)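 Rats received the compound by intravesical instillation. Bladders were dissected 30 min or 24 h afterwards and [3H]N-methyl scopolamine binding to bladder muscarinic receptors was measured directly. The apparent Kd (Kdapp) of the radioligand was calculated and compared against control animals.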

In assay [6] the test system is Rattus norvegicus. The assay is described as follows: In vivo displacement of [3H]NMS from muscarinic receptor in rat bladder assessed as increase in [3H]NMS Kdapp at 10 uM administered via intravesical instillation measured after 30 mins. The assay is classed as functional, organism-based. The method in brief: as §2
In assay [7] the target is T2, Muscarinic acetylcholine receptor M5 (Rattus norvegicus, UniProt P08911).
T2 sequence (P08911 whole entry): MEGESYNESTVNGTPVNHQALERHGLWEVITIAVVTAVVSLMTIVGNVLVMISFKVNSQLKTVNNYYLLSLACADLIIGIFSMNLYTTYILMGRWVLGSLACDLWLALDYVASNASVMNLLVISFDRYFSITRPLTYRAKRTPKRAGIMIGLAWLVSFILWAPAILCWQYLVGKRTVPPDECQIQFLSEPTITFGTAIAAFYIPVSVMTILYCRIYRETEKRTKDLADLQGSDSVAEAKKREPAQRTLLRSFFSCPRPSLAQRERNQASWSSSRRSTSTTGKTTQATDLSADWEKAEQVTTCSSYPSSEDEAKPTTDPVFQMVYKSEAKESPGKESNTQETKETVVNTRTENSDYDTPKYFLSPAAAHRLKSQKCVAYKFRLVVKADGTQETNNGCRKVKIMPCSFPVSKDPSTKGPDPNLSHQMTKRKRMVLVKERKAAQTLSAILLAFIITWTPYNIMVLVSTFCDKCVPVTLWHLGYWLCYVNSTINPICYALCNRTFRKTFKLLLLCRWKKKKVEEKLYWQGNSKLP
Briefly: Displacement of [3H]NMS from muscarinic receptor M5 in Sprague-Dawley rat brain homogenates after 60 mins by liquid scintillation counting method.

In assay [8] the target is T3, Muscarinic acetylcholine receptor M4 (Rattus norvegicus, UniProt P08485).
T3 sequence (P08485 whole entry): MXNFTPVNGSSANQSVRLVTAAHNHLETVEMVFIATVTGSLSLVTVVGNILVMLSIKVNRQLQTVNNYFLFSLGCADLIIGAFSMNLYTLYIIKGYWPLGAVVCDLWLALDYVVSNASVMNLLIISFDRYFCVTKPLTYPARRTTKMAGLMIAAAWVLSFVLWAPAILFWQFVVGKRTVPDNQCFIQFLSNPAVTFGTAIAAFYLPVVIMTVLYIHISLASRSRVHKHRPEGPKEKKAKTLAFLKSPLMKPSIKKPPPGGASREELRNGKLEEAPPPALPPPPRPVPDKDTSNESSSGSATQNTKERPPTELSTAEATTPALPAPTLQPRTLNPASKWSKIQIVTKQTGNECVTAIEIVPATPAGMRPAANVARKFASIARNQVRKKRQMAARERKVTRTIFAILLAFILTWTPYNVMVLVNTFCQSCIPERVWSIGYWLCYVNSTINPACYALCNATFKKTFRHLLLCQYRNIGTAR
The assay is described as follows: Displacement of [3H]NMS from muscarinic receptor M4 in Sprague-Dawley rat brain homogenates after 60 mins by liquid scintillation counting method.

Assay [9] deals with T4, Muscarinic acetylcholine receptor M1 (Rattus norvegicus, UniProt P08482).
T4 sequence (P08482 whole entry): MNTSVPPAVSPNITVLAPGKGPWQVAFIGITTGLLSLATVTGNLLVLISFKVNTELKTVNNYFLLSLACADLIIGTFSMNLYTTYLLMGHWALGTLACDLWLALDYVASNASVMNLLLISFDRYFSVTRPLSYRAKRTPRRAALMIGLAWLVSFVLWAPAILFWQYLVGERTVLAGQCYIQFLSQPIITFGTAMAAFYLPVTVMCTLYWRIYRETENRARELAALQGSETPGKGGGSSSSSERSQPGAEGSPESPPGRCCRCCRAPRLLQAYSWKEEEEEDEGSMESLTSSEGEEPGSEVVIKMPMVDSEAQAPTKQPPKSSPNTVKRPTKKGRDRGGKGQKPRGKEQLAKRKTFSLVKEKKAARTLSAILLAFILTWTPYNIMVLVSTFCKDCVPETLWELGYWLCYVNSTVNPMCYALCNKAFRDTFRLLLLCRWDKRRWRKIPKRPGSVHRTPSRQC
The assay is described as follows: Displacement of [3H]NMS from muscarinic receptor M1 in Sprague-Dawley rat brain homogenates after 60 mins by liquid scintillation counting method.

Assay [10] deals with Muscarinic acetylcholine receptor M3 (Rattus norvegicus, UniProt P08483). The assay is described as follows: Displacement of [3H]NMS from muscarinic receptor M3 in Sprague-Dawley rat brain homogenates after 60 mins by liquid scintillation counting method.
Chain of Muscarinic acetylcholine receptor M3 (P08483 whole entry): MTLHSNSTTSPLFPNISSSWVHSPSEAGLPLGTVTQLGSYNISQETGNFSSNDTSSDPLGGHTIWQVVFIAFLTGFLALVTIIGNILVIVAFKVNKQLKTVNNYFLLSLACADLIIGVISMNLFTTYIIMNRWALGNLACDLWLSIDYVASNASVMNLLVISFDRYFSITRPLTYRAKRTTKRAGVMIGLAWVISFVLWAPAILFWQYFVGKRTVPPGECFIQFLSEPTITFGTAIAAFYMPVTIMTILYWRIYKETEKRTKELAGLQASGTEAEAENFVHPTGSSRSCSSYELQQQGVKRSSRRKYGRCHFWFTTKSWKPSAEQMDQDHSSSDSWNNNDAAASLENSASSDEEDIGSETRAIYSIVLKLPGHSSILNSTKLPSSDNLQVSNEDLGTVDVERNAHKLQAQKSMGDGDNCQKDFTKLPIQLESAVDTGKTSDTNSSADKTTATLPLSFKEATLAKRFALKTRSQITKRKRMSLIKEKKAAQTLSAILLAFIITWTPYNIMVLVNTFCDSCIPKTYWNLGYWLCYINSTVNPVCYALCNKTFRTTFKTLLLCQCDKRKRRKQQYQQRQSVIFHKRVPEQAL
In assay [11] the target is T5, Muscarinic acetylcholine receptor M2 (Rattus norvegicus, UniProt P10980).
T5 sequence (P10980 whole entry): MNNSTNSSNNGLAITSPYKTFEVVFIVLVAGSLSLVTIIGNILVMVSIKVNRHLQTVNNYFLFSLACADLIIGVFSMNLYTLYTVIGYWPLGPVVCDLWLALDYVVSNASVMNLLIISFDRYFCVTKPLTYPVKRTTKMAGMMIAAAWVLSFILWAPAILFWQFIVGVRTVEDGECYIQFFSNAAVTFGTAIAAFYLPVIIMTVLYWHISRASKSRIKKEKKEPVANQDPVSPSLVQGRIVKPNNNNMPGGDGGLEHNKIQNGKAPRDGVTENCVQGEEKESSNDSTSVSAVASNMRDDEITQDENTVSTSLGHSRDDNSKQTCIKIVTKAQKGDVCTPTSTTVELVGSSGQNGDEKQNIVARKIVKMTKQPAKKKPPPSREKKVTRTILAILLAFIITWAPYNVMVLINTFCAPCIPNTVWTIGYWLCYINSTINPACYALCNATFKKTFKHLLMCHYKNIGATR
The assay is described as follows: Displacement of [3H]NMS from muscarinic receptor M2 in Sprague-Dawley rat brain homogenates after 60 mins by liquid scintillation counting method.

For orientation: pIC50 means −log10 of the IC50, conventionally taken in molar units. Lower therefore signals a high IC50. Turning to `CCCCCCCCCCCCCCCCCC(=O)OC[C@H](COP(=O)(O)OCCOCCOCCOCCOCCOCCOCCOCCNC(=O)CCCCCC(=O)NCCc1ccc(O)c([C@H](CCN(C(C)C)C(C)C)c2ccccc2)c1)OC(=O)CCCCCCCCCCCCCCCCC`, the Activity in assay [1] was 4.7%; in [3], 2.1%. The pIC50 in assay [2] is reported as 8.15.

For `CCCCCCCCCCCCCCCCCC(=O)OC[C@H](COP(=O)(O)OCCOCCOCCOCCOCCOCCOCCOCCOCCOCCNC(=O)CCCCCC(=O)NCCc1ccc(O)c([C@H](CCN(C(C)C)C(C)C)c2ccccc2)c1)OC(=O)CCCCCCCCCCCCCCCCC`, the Activity in assay [1] was 6%; in assay [4], 2.1%; in assay [3], 1.7%. Further, the inhibition entry in the assay on Rattus norvegicus [5] and in the assay with Rattus norvegicus [6] was “Active” throughout. This compound showed a pIC50 in assay [2] of 8.53.

For the compound `CC(C)N(CC[C@H](c1ccccc1)c1cc(CCNC(=O)CCCCCC(=O)NCCOCCOCCOCCOCCOCCOCCOCCOCCOCCO)ccc1O)C(C)C.Cl`, the results for the Activity in [1], in assay [4] and in assay [3] were 7.1%, 63.5% and 34.9%, respectively. This compound gave a pIC50 in assay [2] of 7.88.

A word on the Ki: it is the equilibrium dissociation constant of an inhibitor or competing ligand from its target. A high value points to weaker binding. With `Cc1ccc(O)c([C@H](CCN(C(C)C)C(C)C)c2ccccc2)c1` [TOLTERODINE], the Ki in [7] is 2.2 nM; in assay [8] it was 3.1 nM; in assay [9], 1.4 nM. Further, the values for the Activity in [1], in assay [4] and in [3] were 9%, 93.2% and 36.2%, respectively. In the assay with Rattus norvegicus [5], the inhibition result is “inactive”. Also, in the assay with Rattus norvegicus [6], the inhibition result was “Active”.

In the case of `CCCCCCCCCCCCCCCCCC(=O)OC[C@H](COP(=O)(O)OCCOCCOCCOCCOCCOCCOCCOCCOCCOCCOCCOCCNC(=O)CCCCCC(=O)NCCc1ccc(O)c([C@H](CCN(C(C)C)C(C)C)c2ccccc2)c1)OC(=O)CCCCCCCCCCCCCCCCC`, the Activity in assay [1] amounted to 11.2%; in assay [3], 1.9%. The pIC50 in assay [2] is 8.49.

Regarding `CC(C)N(CC[C@H](c1ccccc1)c1cc(CCNC(=O)CCCCCNC(=O)COc2ccc(/C=C/C3=[N+]4C(=Cc5ccc(-c6cccs6)n5[B-]4(F)F)C=C3)cc2)ccc1O)C(C)C`, the Ki was found to be 17.5 nM in assay [7]; 10.3 nM in assay [10]; 9 nM in assay [11]; 6.3 nM in assay [8]; 4.6 nM in assay [9].

As for `CCCCCCCCCCCCCCCCCC(=O)OC[C@H](COP(=O)(O)OCCOCCNC(=O)CCCCCC(=O)NCCc1ccc(O)c([C@H](CCN(C(C)C)C(C)C)c2ccccc2)c1)OC(=O)CCCCCCCCCCCCCCCCC`, the Activity in assay [1] turned out to be 66.4%; in [3], 59.2%. In assay [2], this compound yielded a pIC50 of 6.91.

As to `CCCCCCCCCCCCCCCCCC(=O)OC[C@H](COP(=O)(O)OCCOCCOCCOCCNC(=O)CCCCCC(=O)NCCc1ccc(O)c([C@H](CCN(C(C)C)C(C)C)c2ccccc2)c1)OC(=O)CCCCCCCCCCCCCCCCC`, the Activity stood at 32.3% in assay [1] and 15.5% in [3]. Besides, the pIC50 in [2] is listed as 7.74.

`CCCCCCCCCCCCCCCCCC(=O)OC[C@H](COP(=O)(O)OCCOCCOCCOCCOCCOCCNC(=O)CCCCCC(=O)NCCc1ccc(O)c([C@H](CCN(C(C)C)C(C)C)c2ccccc2)c1)OC(=O)CCCCCCCCCCCCCCCCC`: the Activity in assay [1] is 14.5%; in assay [3], 5.1%. For the same compound, the pIC50 in assay [2] is 7.86.
